Measurements taken from ChEMBL document CHEMBL1146370 (Bioorg Med Chem, 2007).

tested on: not listed separately; test: Half life in Sprague-Dawley rat plasma at 20 mg/kg, po; format: ADME, organism-based; design: dose 20 mg/kg, route oral; conditions: not given
Summary of the method: (§1)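 Sprague-Dawley rats were gavaged with 20 mg/kg in 23% hydroxypropyl-beta-cyclodextrin with 0.68% lactic acid; the screen co-dosed three compounds per animal. Blood was taken by cardiac puncture under CO2 anesthesia into sodium heparin at 0.25, 0.5, 1, 2, 4, 8, 12 and 24 h, from 3 rats per time point. Plasma was separated within 1 h. Plasma and brain levels were measured by LC/MS.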

| half-life [h] | SMILES |
| --- | --- |
| 2.5 | C[C@@H](NC(=O)[C@@H](CC(=O)N1CCC(N2CCCCC2)CC1)N1C(=O)[C@@H](N2C(=O)OC[C@@H]2c2ccccc2)[C@H]1/C=C/c1ccccc1)c1ccccc1 |
| 4 | CN(Cc1cccc(C(F)(F)F)c1)C(=O)[C@@H](CC(=O)N1CCC(N2CCCCC2)CC1)N1C(=O)[C@@H](N2C(=O)OC[C@@H]2c2ccccc2)[C@H]1/C=C/c1ccccc1 |

tested on: not listed separately; test: Cmax in Sprague-Dawley rat plasma at 20 mg/kg, po; format: ADME, organism-based; design: dose 20 mg/kg, route oral; conditions: not given; summary of the method: as §1

| Cmax [ng/mL] | SMILES |
| --- | --- |
| 50 | O=C(NCc1cccc(C(F)(F)F)c1)[C@@H](CC(=O)N1CCC(N2CCCCC2)CC1)N1C(=O)[C@@H](N2C(=O)OC[C@@H]2c2ccccc2)[C@H]1/C=C/c1ccccc1 |
| 100 | C[C@@H](NC(=O)[C@@H](CC(=O)N1CCC(N2CCCCC2)CC1)N1C(=O)[C@@H](N2C(=O)OC[C@@H]2c2ccccc2)[C@H]1/C=C/c1ccccc1)c1ccccc1 |
| 160 | CN(Cc1cccc(C(F)(F)F)c1)C(=O)[C@@H](CC(=O)N1CCC(N2CCCCC2)CC1)N1C(=O)[C@@H](N2C(=O)OC[C@@H]2c2ccccc2)[C@H]1/C=C/c1ccccc1 |

molecular target: Vasopressin V1a receptor (Homo sapiens, UniProt P37288); test: Binding affinity for human cloned vasopressin V1a receptor expressed in CHO cells; format: cell-based; conditions: not given
Sequence (P37288 whole entry): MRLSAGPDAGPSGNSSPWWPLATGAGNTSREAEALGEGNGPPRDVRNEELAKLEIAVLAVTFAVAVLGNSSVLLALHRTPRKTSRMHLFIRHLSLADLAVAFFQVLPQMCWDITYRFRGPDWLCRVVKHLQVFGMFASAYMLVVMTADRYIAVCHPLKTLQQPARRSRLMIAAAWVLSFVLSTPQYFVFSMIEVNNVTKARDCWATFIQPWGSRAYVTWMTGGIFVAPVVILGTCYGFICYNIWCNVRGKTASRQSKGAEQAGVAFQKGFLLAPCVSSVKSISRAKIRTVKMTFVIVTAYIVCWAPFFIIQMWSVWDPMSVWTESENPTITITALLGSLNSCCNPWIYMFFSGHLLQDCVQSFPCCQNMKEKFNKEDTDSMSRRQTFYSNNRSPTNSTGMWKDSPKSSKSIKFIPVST
Summary of the method: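 Whole-cell competition binding on CHO cells stably expressing human V1a, grown in alpha-MEM with 10% FBS and 250 ug/ml G418. Cells were plated at least 2 days ahead and incubated 30 min at 37 °C in HEPES/BSA/DMEM buffer (pH 7.0) with 1 nM [3H]AVP and 5 test concentrations (usually 0.1–1000 nM), in triplicate. Nonspecific binding was set with 100 nM AVP. Bound radioactivity was SDS-lysed and scintillation-counted. Curve-fit IC50 was converted to Ki with a 0.61 factor.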

| IC50 [nM] | Ki [nM] | SMILES |
| --- | --- | --- |
| > 5000 |  | CC1(C(C(=O)O)N2C(=O)[C@@H](N3C(=O)OC[C@@H]3c3ccccc3)[C@H]2/C=C/c2ccccc2)OCCO1 (stereo not given in full) |
|  | > 600 | CN(C)CCNC(=O)[C@H](CC(=O)NCc1cccc(C(F)(F)F)c1)N1C(=O)[C@@H](N2C(=O)OC[C@@H]2c2ccccc2)[C@H]1/C=C/c1ccccc1 |
| 2 |  | CC(C)(C)C(=O)C(C(=O)OCc1ccccc1)N1C(=O)[C@@H](N2C(=O)OC[C@@H]2c2ccccc2)[C@H]1/C=C/c1ccco1 (stereo not given in full) |
|  | 30 | O=C(NCc1cccc(C(F)(F)F)c1)[C@H](CC(=O)N1CCN(C2CCCCC2)CC1)N1C(=O)[C@@H](N2C(=O)OC[C@@H]2c2ccccc2)[C@H]1/C=C/c1ccccc1 |
| > 20000 |  | CC1(C(C(=O)OCc2ccccc2)N2C(=O)C(N)[C@H]2/C=C/c2ccccc2)OCCO1 (stereo not given in full) |
| > 20000 |  | CC(=O)NC1C(=O)N(C(C(=O)OCc2ccccc2)C2(C)OCCO2)[C@@H]1/C=C/c1ccccc1 (stereo not given in full) |
| 128 |  | CC(C)C[C@@H](C(=O)NCc1ccccc1)N1C(=O)[C@@H](N2C(=O)OC[C@@H]2c2ccccc2)[C@H]1/C=C/c1ccccc1 |
| 54 |  | CC(C)C[C@@H](C(=O)N1CCC(N2CCCCC2)CC1)N1C(=O)[C@@H](N2C(=O)OC[C@@H]2c2ccccc2)[C@H]1/C=C/c1ccccc1 |
| 45 |  | CC1(C(C(=O)OCc2ccccc2)N2C(=O)[C@@H](N3C(=O)OC[C@@H]3c3ccccc3)[C@H]2/C=C/c2ccccc2)OCCO1 (stereo not given in full) |
|  | < 60 | O=C(NCc1cccc(C(F)(F)F)c1)[C@H](CC(=O)N1CCN(C2CCCC2)CC1)N1C(=O)[C@@H](N2C(=O)OC[C@@H]2c2ccccc2)[C@H]1/C=C/c1ccccc1 |
| 262 |  | CC(C)C[C@@H](C(=O)NCc1ccc(Cl)cc1)N1C(=O)[C@@H](N2C(=O)OC[C@@H]2c2ccccc2)[C@H]1/C=C/c1ccccc1 |
|  | > 600 | CN(C)CCCNC(=O)[C@H](CC(=O)NCc1cccc(C(F)(F)F)c1)N1C(=O)[C@@H](N2C(=O)OC[C@@H]2c2ccccc2)[C@H]1/C=C/c1ccccc1 |
|  | < 60 | O=C(NCc1cccc(C(F)(F)F)c1)[C@H](CC(=O)N1CCN(CCN2CCCC2)CC1)N1C(=O)[C@@H](N2C(=O)OC[C@@H]2c2ccccc2)[C@H]1/C=C/c1ccccc1 |
|  | 179 | C[C@@H](NC(=O)[C@H](CC(=O)N1CCC(CCN2CCCCC2)CC1)N1C(=O)[C@@H](N2C(=O)OC[C@@H]2c2ccccc2)[C@H]1/C=C/c1ccccc1)c1ccccc1 |
|  | 1.27 | C[C@@H](NC(=O)[C@@H](CC(=O)N1CCC(N2CCCCC2)CC1)N1C(=O)[C@@H](N2C(=O)OC[C@@H]2c2ccccc2)[C@H]1/C=C/c1ccccc1)c1cccc(C(F)(F)F)c1 [SRX246] |
| 61000 |  | CC1(C(C(=O)OCc2ccccc2)N2C(=O)[C@@H](N3C(=O)c4ccccc4C3=O)[C@H]2/C=C/c2ccccc2)OCCO1 (stereo not given in full) |
| 100 |  | O=C(OCc1ccccc1)C(C(=O)c1ccccc1)N1C(=O)[C@@H](N2C(=O)OC[C@@H]2c2ccccc2)[C@H]1/C=C/c1ccccc1 (stereo not given in full) |
|  | 1.19 | CCCN1CCN(C(=O)CC[C@@H](C(=O)NCc2cccc(C(F)(F)F)c2)N2C(=O)[C@@H](N3C(=O)OC[C@@H]3c3ccccc3)[C@H]2/C=C/c2ccccc2)CC1 |
|  | > 12 | O=C(NCc1cccc(C(F)(F)F)c1)[C@@H](CCC(=O)N1CCN(CC2CCCCC2)CC1)N1C(=O)[C@@H](N2C(=O)OC[C@@H]2c2ccccc2)[C@H]1/C=C/c1ccccc1 |

| IC50 [nM] | Ki [nM] | SMILES |
| --- | --- | --- |
|  | > 6 | C[C@@H](NC(=O)[C@H](CC(=O)N1CCC(N2CCCCC2)CC1)N1C(=O)[C@@H](N2C(=O)OC[C@@H]2c2ccccc2)[C@H]1/C=C/c1ccccc1)c1cccc(C(F)(F)F)c1 |
|  | 23 | O=C(NCc1cccc(C(F)(F)F)c1)[C@H](CC(=O)N1CCC(CCN2CCCCC2)CC1)N1C(=O)[C@@H](N2C(=O)OC[C@@H]2c2ccccc2)[C@H]1/C=C/c1ccccc1 |
| 1000 |  | CC(C)C[C@@H](C(=O)NCc1ccccc1Cl)N1C(=O)[C@@H](N2C(=O)OC[C@@H]2c2ccccc2)[C@H]1/C=C/c1ccccc1 |
| > 5000 |  | CC1(C(C(=O)OCc2ccccc2)N2C(=O)C(NC(=O)Nc3ccccc3)[C@H]2/C=C/c2ccccc2)OCCO1 (stereo not given in full) |
|  | 1.17 | O=C(NCc1cccc(C(F)(F)F)c1)[C@H](CCC(=O)N1CCN(CCc2ccccc2)CC1)N1C(=O)[C@@H](N2C(=O)OC[C@@H]2c2ccccc2)[C@H]1/C=C/c1ccccc1 |
|  | 6100 | O=C(C[C@@H](C(=O)N1CCN(CCc2ccccc2)CC1)N1C(=O)[C@@H](N2C(=O)OC[C@@H]2c2ccccc2)[C@H]1/C=C/c1ccccc1)NCc1cccc(C(F)(F)F)c1 |
| 85 |  | CC(C)(C)C(=O)[C@@H](C(=O)N1CCC(CCN2CCCCC2)CC1)N1C(=O)[C@@H](N2C(=O)OCC2c2ccccc2)C1/C=C/c1ccccc1 (single isomer, unassigned) |
|  | < 30 | O=C(NCc1ccc(F)c(C(F)(F)F)c1)[C@H](CCC(=O)N1CCN(C2CCCCC2)CC1)N1C(=O)[C@@H](N2C(=O)OC[C@@H]2c2ccccc2)[C@H]1/C=C/c1ccccc1 |
|  | 9 | O=C(CC[C@@H](C(=O)NCc1cccc(C(F)(F)F)c1)N1C(=O)[C@@H](N2C(=O)OC[C@@H]2c2ccccc2)[C@H]1/C=C/c1ccccc1)NCCN1CCCCC1 |
| > 20000 |  | CC1(C(C(=O)OCc2ccccc2)N2C(=O)C(C)(C)[C@H]2/C=C/c2ccccc2)OCCO1 (stereo not given in full) |
| > 20000 |  | CC(C)(C)C(=O)C(C(=O)OCc1ccccc1)N1C(=O)[C@@H](N2C(=O)OC[C@@H]2c2ccccc2)[C@H]1C=O (stereo not given in full) |
| 400 |  | O=C(CN1C(=O)[C@@H](N2C(=O)OC[C@@H]2c2ccccc2)[C@H]1/C=C/c1ccccc1)OCc1ccccc1 |
|  | 1.95 | O=C(NCc1cccc(C(F)(F)F)c1)[C@H](CCC(=O)N1CCC(CN2CCCCC2)CC1)N1C(=O)[C@@H](N2C(=O)OC[C@@H]2c2ccccc2)[C@H]1/C=C/c1ccccc1 |
| > 500 |  | CC(C)(C)C(=O)C(C(=O)OCc1ccccc1)N1C(=O)[C@@H](N2C(=O)OC[C@@H]2c2ccccc2)[C@H]1CCc1ccccc1 (stereo not given in full) |
|  | 30 | O=C(NCc1cccc(C(F)(F)F)c1)[C@@H](CCC(=O)N1CCC(N2CCCCC2)CC1)N1C(=O)[C@@H](N2C(=O)OC[C@@H]2c2ccccc2)[C@H]1/C=C/c1ccccc1 |
|  | 0.27 | O=C(NCc1cccc(C(F)(F)F)c1)[C@H](CCC(=O)N1CCN(C2CCCCC2)CC1)N1C(=O)[C@@H](N2C(=O)OC[C@@H]2c2ccccc2)[C@H]1/C=C/c1ccccc1 |
|  | 8.7 | C[C@H](NC(=O)[C@H](CC(=O)N1CCC(CCN2CCCCC2)CC1)N1C(=O)[C@@H](N2C(=O)OC[C@@H]2c2ccccc2)[C@H]1/C=C/c1ccccc1)c1ccccc1 |
| 405 |  | CC1(C(C(=O)OCC[Si](C)(C)C)N2C(=O)[C@@H](N3C(=O)OC[C@@H]3c3ccccc3)[C@H]2/C=C/c2ccccc2)OCCO1 (stereo not given in full) |
|  | 27.5 | O=C(NCc1cccc(C(F)(F)F)c1)[C@@H](CC(=O)N1CCN(N2CCCC2)CC1)N1C(=O)[C@@H](N2C(=O)OC[C@@H]2c2ccccc2)[C@H]1/C=C/c1ccccc1 |

tested on: not listed separately; test: Drug level in dog brain at 10 mg/kg, po after 4 hrs; format: ADME, organism-based, Canis lupus familiaris; design: dose 10 mg/kg, route oral; conditions: read-out: Drug uptake
Summary of the method: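 A single dog received an oral dose of 10 mg/kg in 10% DMSO/90% PEG300. Brain regions (cortex, brain stem, cerebellum, hypothalamus, hippocampus) and blood were frozen and stored at −70 °C. Samples were homogenized in pH 9.4 buffer, extracted with ethyl acetate with an extraction reference added, reconstituted in acetonitrile, and quantified by ESI LC/MS/MS against spiked control brain standards.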

| concentration at 4 h [nM] | SMILES |
| --- | --- |
| 100 | CC(C)C[C@@H](C(=O)N1CCC(CCN2CCCCC2)CC1)N1C(=O)[C@@H](N2C(=O)OC[C@@H]2c2ccccc2)[C@H]1/C=C/c1ccccc1 |

tested on: not listed separately; test: Cmax in Sprague-Dawley rat brain at 20 mg/kg, po; format: ADME, organism-based; design: dose 20 mg/kg, route oral; conditions: not given; summary of the method: as §1

| Cmax [ng/mL] | SMILES |
| --- | --- |
| 20 | C[C@@H](NC(=O)[C@@H](CC(=O)N1CCC(N2CCCCC2)CC1)N1C(=O)[C@@H](N2C(=O)OC[C@@H]2c2ccccc2)[C@H]1/C=C/c1ccccc1)c1ccccc1 |
| 48 | CN(Cc1cccc(C(F)(F)F)c1)C(=O)[C@@H](CC(=O)N1CCC(N2CCCCC2)CC1)N1C(=O)[C@@H](N2C(=O)OC[C@@H]2c2ccccc2)[C@H]1/C=C/c1ccccc1 |

tested on: not listed separately; test: Tmax in Sprague-Dawley rat plasma at 20 mg/kg, po; format: ADME, organism-based; design: dose 20 mg/kg, route oral; conditions: not given; summary of the method: as §1

| Tmax [h] | SMILES |
| --- | --- |
| 4 | C[C@@H](NC(=O)[C@@H](CC(=O)N1CCC(N2CCCCC2)CC1)N1C(=O)[C@@H](N2C(=O)OC[C@@H]2c2ccccc2)[C@H]1/C=C/c1ccccc1)c1ccccc1 |
| 4 | CN(Cc1cccc(C(F)(F)F)c1)C(=O)[C@@H](CC(=O)N1CCC(N2CCCCC2)CC1)N1C(=O)[C@@H](N2C(=O)OC[C@@H]2c2ccccc2)[C@H]1/C=C/c1ccccc1 |

tested on: not listed separately; test: Half life in Sprague-Dawley rat brain at 20 mg/kg, po; format: ADME, organism-based; design: dose 20 mg/kg, route oral; conditions: not given; summary of the method: as §1

| half-life [h] | SMILES |
| --- | --- |
| 6 | C[C@@H](NC(=O)[C@@H](CC(=O)N1CCC(N2CCCCC2)CC1)N1C(=O)[C@@H](N2C(=O)OC[C@@H]2c2ccccc2)[C@H]1/C=C/c1ccccc1)c1ccccc1 |
| 6 | CN(Cc1cccc(C(F)(F)F)c1)C(=O)[C@@H](CC(=O)N1CCC(N2CCCCC2)CC1)N1C(=O)[C@@H](N2C(=O)OC[C@@H]2c2ccccc2)[C@H]1/C=C/c1ccccc1 |
